For data set [1], the target named is T1, Bifunctional epoxide hydrolase 2 (Homo sapiens, UniProt P34913).
T1 sequence (P34913 whole entry): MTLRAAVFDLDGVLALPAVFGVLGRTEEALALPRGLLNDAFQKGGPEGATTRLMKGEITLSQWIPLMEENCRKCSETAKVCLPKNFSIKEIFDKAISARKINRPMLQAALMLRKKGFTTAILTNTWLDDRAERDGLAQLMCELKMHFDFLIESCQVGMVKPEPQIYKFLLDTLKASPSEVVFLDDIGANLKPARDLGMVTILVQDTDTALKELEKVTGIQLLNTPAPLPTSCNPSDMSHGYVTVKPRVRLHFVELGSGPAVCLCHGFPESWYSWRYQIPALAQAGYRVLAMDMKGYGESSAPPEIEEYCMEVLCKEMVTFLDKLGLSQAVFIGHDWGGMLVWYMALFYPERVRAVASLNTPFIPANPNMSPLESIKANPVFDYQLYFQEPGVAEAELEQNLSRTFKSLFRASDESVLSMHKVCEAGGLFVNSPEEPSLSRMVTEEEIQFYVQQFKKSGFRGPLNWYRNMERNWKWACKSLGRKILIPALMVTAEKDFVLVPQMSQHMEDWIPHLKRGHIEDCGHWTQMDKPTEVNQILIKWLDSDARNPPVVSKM
The data set can be described thus: Inhibition of human soluble epoxide hydrolase by kinetic fluorescent assay. Put shortly: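 Human sEH enzyme, kinetic fluorescence read-out; each value is the mean of three separate experiments.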

Data set [2] is described as follows: Solubility of the compound in 0.1 M sodium phosphate buffer at pH 7.4. In kind it is physicochemical. Put shortly: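 Measured in 0.1 M sodium phosphate buffer, pH 7.4, with 1% DMSO present.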

We go through 25 molecules from ChEMBL document CHEMBL4665720, “Bioisosteric substitution of adamantane with bicyclic lipophilic groups improves water solubility of human soluble epoxide hydrolase inhibitors” (Bioorg Med Chem Lett, 2020).

SMILES strings stand for the structures. Values after ≈ are worked out from the molar mass of the structure shown.

As a reminder, the IC50 is the concentration needed to halve the response being measured. The low end stands for greater potency, the high end for weaker potency. In general, solubility refers to the dissolved amount per volume that the medium holds. In data set [1], `O=C(NCCCCCCNC(=O)NCc1ccco1)NCc1ccco1` gave an IC50 of 86.3 nM. The molecule further had a solubility in data set [2] (buffer) of 100 µM (≈ 36.2 µg/mL).
For `O=C(Nc1ccc(OC(F)(F)F)cc1)N[C@H]1CC[C@H](Oc2ccc(C(=O)O)cc2)CC1`, the solubility in data set [2] (sodium phosphate buffer, read-out: solubility) came out at 5 µM (≈ 2.19 µg/mL).
Take `O=C(NCc1ccco1)Nc1ccccc1F`: inhibition in data set [1] was half-maximal at 635 nM (IC50). The molecule further displayed a solubility in data set [2] (buffer) of 425 µM (≈ 99.5 µg/mL).
For `O=C(NCCCCNC(=O)NC1CC2C=CC1C2)NC1CC2C=CC1C2` (stereo not given), the IC50 in data set [1] was 21 nM. That is a double-digit nanomolar value.
The same measure, in the same setting: under `O=C(Nc1ccc(OC(F)(F)F)cc1)NC1CC2CCC1C2` (stereo not given) stands 0.4 nM.
In data set [1], `O=C(Nc1ccccc1F)NC1CC2CCC1C2` (stereo not given) came in with a half-maximal inhibitory concentration (IC50) of 6.8 nM. This molecule also yielded a solubility in data set [2] (buffer) of 325 µM (≈ 80.7 µg/mL).
For `O=C(NCCCCNC(=O)NC1CC2CCC1C2)NC1CC2CCC1C2` (stereo not given) the same measures were 11.8 nM and 75 µM (≈ 27.2 µg/mL).
In data set [1], `CC1(C)C2CCC1(C)C(NC(=O)NCCCCCCCCNC(=O)NC1CC3CCC1(C)C3(C)C)C2` (stereo not given) came in with an IC50 of 0.4 nM. The molecule further displayed a solubility in data set [2] (buffer) of 10 µM (≈ 5.03 µg/mL).
Take `O=C(NCCCCNC(=O)NCc1ccco1)NCc1ccco1`: the IC50 in data set [1] turned out to be 1800 nM. In data set [2] (buffer), this molecule came in with a solubility of 225 µM (≈ 75.2 µg/mL).
For the molecule `O=C(NC1CC2C=CC1C2)N[C@H]1CC[C@H](Oc2ccc(C(=O)O)cc2)CC1` (stereo not given in full), in data set [1], the IC50 turned out to be 1.5 nM. The molecule also gave a solubility in data set [2] (buffer) of 350 µM (≈ 130 µg/mL).
`O=C(NCCCCCCCCNC(=O)NCc1ccco1)NCc1ccco1`: the solubility in data set [2] (buffer) was 50 µM (≈ 19.5 µg/mL).
In the case of `O=C(NCCCCCCCCNC(=O)NC1CC2CCC1C2)NC1CC2CCC1C2` (stereo not given), in data set [1], the midpoint of inhibition, the IC50, lay at 0.4 nM. This counts as sub-nanomolar.
Molecule `CC1(C)C2CCC1(C)C(NC(=O)NCCCCNC(=O)NC1CC3CCC1(C)C3(C)C)C2` (stereo not given) showed a 50% inhibitory concentration (IC50) in data set [1] of 2.3 nM. In data set [2] (buffer), this molecule had a solubility of 10 µM (≈ 4.47 µg/mL).
For `CCOC(=O)CNC(=O)NC1CC2CCC1C2` (stereo not given) the same measures were 1580 nM and over 2000 µM.
`CC12CCC(NC(=O)N[C@H]3CC[C@H](Oc4ccc(C(=O)O)cc4)CC3)(OC1=O)C2(C)C` (stereo not given in full): the IC50 in data set [1] amounted to 35.3 nM. In data set [2] (buffer), the solubility was found to be 300 µM (≈ 129 µg/mL).
Molecule `O=C(NC1CC2C=CC1C2)NC1C2CC3CC(C2)CC1C3` (stereo not given) showed an IC50 in data set [1] of 0.9 nM. This counts as sub-nanomolar.
The molecule `CCOC(=O)CNC(=O)NC1CC2CCC1(C)C2(C)C` (stereo not given) had a half-inhibitory concentration (IC50) in data set [1] of 2170 nM. For the same molecule, in data set [2] (buffer), the solubility is over 2000 µM.
Take `O=C(NCCCCCCCCCCNC(=O)NC1CC2C=CC1C2)NC1CC2C=CC1C2` (stereo not given): the IC50 in data set [1] was 0.4 nM.
In data set [1], `O=C(NCc1ccco1)NCC12CC3CC(CC(C3)C1)C2` returned an IC50 of 44.8 nM. Moreover, in data set [2] (buffer), the solubility came out at 300 µM (≈ 86.5 µg/mL).
Molecule `CC1(C)C2CCC1(C)C(NC(=O)Nc1ccc(OC(F)(F)F)cc1)C2` (stereo not given) had a concentration for half-maximal inhibition (IC50) in data set [1] of 2.5 nM.
Take `CC1(C)C2CCC1(C)C(NC(=O)Nc1ccccc1F)C2` (stereo not given): the IC50 in data set [1] was found to be 14.4 nM. This molecule also returned a solubility in data set [2] (buffer) of 225 µM (≈ 65.3 µg/mL).
For `CCCCCCCCNC(=O)NC1CC2CCC1(C)C2(C)C` (stereo not given) the same measures were 6.5 nM and 125 µM (≈ 38.6 µg/mL).
`O=C(NCC12CC3CC(CC(C3)C1)C2)NC1CC2C=CC1C2` (stereo not given) gave an IC50 in data set [1] of 0.7 nM.
Turning to `CC1(C)[C@H]2CC[C@]1(C)C(NC(=O)Nc1ccccc1F)C2` (mixture of isomers), the IC50 in data set [1] was found to be 3.7 nM.
Consider `CC1(C)[C@@H]2CC[C@@]1(C)C(NC(=O)Nc1ccccc1F)C2` (mixture of isomers), for which the IC50 in data set [1] was found to be 50.6 nM. In addition, in data set [2] (buffer), the solubility was 225 µM.
